Experimental data taken from ChEMBL document CHEMBL1255303, “In vitro and in vivo antifungal activities of T-2307, a novel arylamidine” (2008).
Converted amounts (≈) assume the structure as drawn. Starred links: 1 amine or outer side, 2 acyl side, 3 side chain; linkers in the order of their positions; H or OH if unused. Positions of bridges follow the written chain, without caps; N, C: chain ends. Non-standard residues stand in square brackets, D forms with d. Residues, ends and D or L forms follow the SMILES beside them. *: point of attachment. hTyr(3S-OH,4S-OH,3'-OSO3H) = N[C@H](C(=O)O)[C@H](O)[C@@H](O)c1ccc(O)c(OS(=O)(=O)O)c1; Orn(4R-OH,5R-OH) = O=C([C@H](C[C@@H](O)[C@@H](O)N[*:3])N[*:1])[*:2]; Pro(3S-OH,4S-Me) = C[C@H]1CN[C@H](C(=O)O)[C@H]1O; X1 = CCCCCOc1ccc(-c2cc(-c3ccc(C(=O)*)cc3)no2)cc1; Gln(3R-OH) = NC(=O)C[C@@H](O)[C@H](N)C(=O)O; Hyp = O=C(O)[C@@H]1C[C@@H](O)CN1

How the values were obtained:
Assay type in all cases: functional
Candida albicans [1] = assay: Antifungal activity against Candida albicans ATCC 10261 after 48 hrs by broth microdilution method; settings: ATCC 10261, 48 h
Procedure, shortened: (§1)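 CLSI M27-A2 (yeasts) / M38-A (moulds) broth microdilution in RPMI 1640 buffered to pH 7.0 with 0.165 M MOPS. Malassezia furfur got the same medium supplemented with glucose, bile salts, glycerol, glycerol monostearate and Tween 20. Final inoculum 0.65 × 10^3–2.5 × 10^3 CFU/ml for yeasts and 0.87 × 10^4–3.8 × 10^4 CFU/ml for filamentous fungi. Incubation at 35°C except M. racemosus and F. solani, which were held at 30°C.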

Candida albicans [2] = assay: Antifungal activity against Candida albicans ATCC 24433 after 48 hrs by broth microdilution method; settings: ATCC 24433, 48 h
Procedure, shortened: (§2)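 CLSI M27-A2 (yeasts) or M38-A (A. fumigatus) broth microdilution in RPMI 1640 buffered to pH 7.0 with 0.165 M MOPS. Final inocula were 0.65–2.5 × 10^3 CFU/ml for yeasts and 0.87–3.8 × 10^4 CFU/ml for filamentous fungi. Incubation was at 35°C for about 48 h (72 h for C. neoformans). MIC was the lowest concentration giving a prominent (~50%) turbidity drop versus growth control; amphotericin B required complete inhibition.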

Candida albicans [3] = assay: Antifungal activity against Candida albicans ATCC 90028 after 48 hrs by broth microdilution method; settings: ATCC 90028, 48 h; procedure, shortened: as §1
Candida dubliniensis = assay: Antifungal activity against Candida dubliniensis ATCC MYA-577 after 48 hrs by broth microdilution method; settings: ATCC MYA-577, 48 h; procedure, shortened: as §1
Nakaseomyces glabratus = assay: Antifungal activity against Candida glabrata ATCC 90030 after 48 hrs by broth microdilution method; settings: ATCC 90030, 48 h; procedure, shortened: as §1
Candida parapsilosis [4] = assay: Antifungal activity against Candida parapsilosis NBRC 10219 after 48 hrs by broth microdilution method; settings: Lodderomyces parapsilosis, NBRC 10219, 48 h; procedure, shortened: as §2
Candida tropicalis [5] = assay: Antifungal activity against Candida tropicalis IFO 1400 after 48 hrs by broth microdilution method; settings: IFO 1400, 48 h; procedure, shortened: as §1
Cryptococcus neoformans [6] = assay: Antifungal activity against Cryptococcus neoformans ATCC 90113 after 72 hrs by broth microdilution method; settings: ATCC 90113, 72 h; procedure, shortened: as §1
Malassezia furfur = assay: Antifungal activity against Malassezia furfur NBRC 0656 after 48 hrs by broth microdilution method; settings: NBRC 0656, 48 h; procedure, shortened: as §1
Trichosporon asahii = assay: Antifungal activity against Trichosporon asahii JCM 2466 after 48 hrs by broth microdilution method; settings: JCM 2466, 48 h; procedure, shortened: as §1
Aspergillus fumigatus [7] = assay: Antifungal activity against Aspergillus fumigatus ATCC 16424 after 48 hrs by broth microdilution method; settings: ATCC 16424, 48 h; procedure, shortened: as §2
Aspergillus fumigatus [8] = assay: Antifungal activity against Aspergillus fumigatus TIMM 0063 after 48 hrs by broth microdilution method; settings: TIMM 0063, 48 h; procedure, shortened: as §1
Aspergillus nidulans = assay: Antifungal activity against Aspergillus nidulans NBRC 33017 after 48 hrs by broth microdilution method; settings: NBRC 33017, 48 h; procedure, shortened: as §1
Aspergillus terreus = assay: Antifungal activity against Aspergillus terreus NBRC 33026 after 48 hrs by broth microdilution method; settings: NBRC 33026, 48 h; procedure, shortened: as §1
Scedosporium boydii = assay: Antifungal activity against Pseudallescheria boydii NBRC 32229 after 72 hrs by broth microdilution method; settings: NBRC 32229, 72 h; procedure, shortened: as §1
Lichtheimia corymbifera = assay: Antifungal activity against Absidia corymbifera NBRC 4009 after 24 hrs by broth microdilution method; settings: NBRC 4009, 24 h; procedure, shortened: as §1
Mucor racemosus = assay: Antifungal activity against Mucor racemosus NBRC5403 after 24 hrs by broth microdilution method; settings: NBRC5403, 24 h
Trichophyton rubrum = assay: Antifungal activity against Trichophyton rubrum NBRC 5467 after 72 hrs by broth microdilution method; settings: NBRC 5467, 72 h; procedure, shortened: as §1
Candida albicans [9] = assay: Antifungal activity against Candida albicans ATCC 96901 after 47 hrs by broth microdilution method; settings: ATCC 96901, 47 h
Procedure, shortened: (§3)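 Fluconazole-resistant or susceptible-dose-dependent ATCC C. albicans strains were tested by CLSI M27-A2 broth microdilution in RPMI 1640–0.165 M MOPS, pH 7.0, with a final inoculum of 1.1–1.5 × 10^3 CFU/ml at 35°C for about 47 h. MIC was the lowest concentration with a prominent (~50%) turbidity decrease relative to growth control; amphotericin B was read at complete inhibition.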

Candida albicans [10] = assay: Antifungal activity against Candida albicans ATCC MYA-573 after 47 hrs by broth microdilution method; settings: ATCC MYA-573, 47 h; procedure, shortened: as §3
Candida albicans [11] = assay: Antifungal activity against Candida albicans ATCC MYA-1003 after 47 hrs by broth microdilution method; settings: ATCC MYA-1003, 47 h; procedure, shortened: as §3
Candida albicans [12] = assay: Antifungal activity against Candida albicans clinical isolates after 48 hrs by broth microdilution method
Procedure, shortened: (§4)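 Clinical isolates from Japanese hospitals or culture collections were tested by broth microdilution in RPMI 1640-MOPS. Inoculum was 0.57 × 10^3–2.5 × 10^3 CFU/ml for yeasts and 0.4 × 10^4–3.3 × 10^4 CFU/ml for filamentous fungi. Incubation was at 35°C for about 48 h, or 72 h where footnoted. Results were summarised as MIC range, MIC50 and MIC90.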

Pichia kudriavzevii = assay: Antifungal activity against Candida krusei clinical isolates after 48 hrs by broth microdilution method
Procedure, shortened: (§5)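 Japanese hospital Candida isolates were tested by CLSI M27-A2 broth microdilution in RPMI 1640–MOPS, pH 7.0, with inocula of 0.57–2.5 × 10^3 CFU/ml at 35°C for about 48 h. Inocula came from 24-h potato dextrose agar cultures. MIC was the lowest concentration with about 50% turbidity reduction versus growth control (complete inhibition for amphotericin B). Range, MIC50 and MIC90 were reported.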

Candida parapsilosis [13] = assay: Antifungal activity against Candida parapsilosis clinical isolates after 48 hrs by broth microdilution method; settings: Lodderomyces parapsilosis; procedure, shortened: as §5
Candida tropicalis [14] = assay: Antifungal activity against Candida tropicalis clinical isolates after 48 hrs by broth microdilution method; procedure, shortened: as §4
Cryptococcus neoformans [15] = assay: Antifungal activity against Cryptococcus neoformans clinical isolates after 72 hrs by broth microdilution method; procedure, shortened: as §4
Aspergillus fumigatus [16] = assay: Antifungal activity against Aspergillus fumigatus clinical isolates after 48 hrs by broth microdilution method; procedure, shortened: as §4

Compound `CCCCCOc1ccc(-c2cc(-c3ccc(C(=O)N[C@H]4C[C@@H](O)[C@@H](O)NC(=O)[C@@H]5[C@@H](O)[C@@H](C)CN5C(=O)[C@H]([C@H](O)CC(N)=O)NC(=O)[C@H]([C@H](O)[C@@H](O)c5ccc(O)c(OS(=O)(=O)O)c5)NC(=O)[C@@H]5C[C@@H](O)CN5C(=O)[C@H]([C@@H](C)O)NC4=O)cc3)no2)cc1` [MICAFUNGIN] (X1-[Orn(4R-OH,5R-OH)]T[Hyp][hTyr(3S-OH,4S-OH,3'-OSO3H)][Gln(3R-OH)][Pro(3S-OH,4S-Me)]; lactam 1-C) has an MFC (Candida albicans [1]) of 0.25 µg/mL (≈ 0.197 µM), an MIC (Candida albicans [1]) of 0.0313 µg/mL (≈ 0.0246 µM) and an MFC (Candida albicans [2]) of 0.25 µg/mL (≈ 0.197 µM). For the same compound, the MIC (Candida albicans [2]) was 0.0313 µg/mL (≈ 0.0246 µM), the MFC (Candida albicans [3]) was 0.125 µg/mL (≈ 0.0984 µM) and the MIC (Candida albicans [3]) was 0.0313 µg/mL (≈ 0.0246 µM). The MFC (Candida dubliniensis) was 8 µg/mL (≈ 6.3 µM), the MIC (Candida dubliniensis) was 0.125 µg/mL (≈ 0.0984 µM) and the MFC (Nakaseomyces glabratus) was 0.0313 µg/mL (≈ 0.0246 µM). For the same compound, the MIC (Nakaseomyces glabratus) was 0.0313 µg/mL (≈ 0.0246 µM), the MFC (Candida parapsilosis [4]) was greater than 32 µg/mL and the MIC (Candida parapsilosis [4]) was 2 µg/mL (≈ 1.57 µM). It also gave an MFC (Candida tropicalis [5]) greater than 64 µg/mL, an MIC (Candida tropicalis [5]) of 0.0625 µg/mL (≈ 0.0492 µM) and an MFC (Cryptococcus neoformans [6]) greater than 64 µg/mL. The MIC (Cryptococcus neoformans [6]) was greater than 64 µg/mL, the MFC (Malassezia furfur) was greater than 64 µg/mL and the MIC (Malassezia furfur) was greater than 64 µg/mL. For the same compound, the MFC (Trichosporon asahii) was greater than 64 µg/mL, the MIC (Trichosporon asahii) was greater than 64 µg/mL and the MFC (Aspergillus fumigatus [7]) was greater than 64 µg/mL. It also gave an MIC (Aspergillus fumigatus [7]) of 0.0313 µg/mL (≈ 0.0246 µM), an MFC (Aspergillus fumigatus [8]) greater than 64 µg/mL and an MIC (Aspergillus fumigatus [8]) of 0.0156 µg/mL (≈ 0.0123 µM). The MFC (Aspergillus nidulans) was greater than 64 µg/mL, the MIC (Aspergillus nidulans) was 0.0313 µg/mL (≈ 0.0246 µM) and the MFC (Aspergillus terreus) was greater than 64 µg/mL. For the same compound, the MIC (Aspergillus terreus) was 0.0313 µg/mL (≈ 0.0246 µM), the MFC (Scedosporium boydii) was greater than 64 µg/mL and the MIC (Scedosporium boydii) was 0.5 µg/mL (≈ 0.394 µM). For the same compound, the MFC (Lichtheimia corymbifera) was greater than 64 µg/mL, the MIC (Lichtheimia corymbifera) was 32 µg/mL (≈ 25.2 µM) and the MFC (Mucor racemosus) was greater than 64 µg/mL. The MIC (Mucor racemosus) was 32 µg/mL (≈ 25.2 µM), the MFC (Trichophyton rubrum) was greater than 64 µg/mL and the MIC (Trichophyton rubrum) was 0.0313 µg/mL (≈ 0.0246 µM). The MIC (Candida albicans [9]) was 0.125 µg/mL (≈ 0.0984 µM), the MIC (Candida albicans [10]) was 0.0625 µg/mL (≈ 0.0492 µM) and the MIC (Candida albicans [11]) was 0.125 µg/mL (≈ 0.0984 µM). The MIC50 (Candida albicans [12]) was 0.0625 µg/mL (≈ 0.0492 µM), the MIC90 (Candida albicans [12]) was 0.125 µg/mL (≈ 0.0984 µM) and the MIC50 (Pichia kudriavzevii) was 0.5 µg/mL (≈ 0.394 µM). It also gave an MIC90 (Pichia kudriavzevii) of 0.5 µg/mL (≈ 0.394 µM), an MIC50 (Candida parapsilosis [13]) of 2 µg/mL (≈ 1.57 µM) and an MIC90 (Candida parapsilosis [13]) of 4 µg/mL (≈ 3.15 µM). The MIC (Candida tropicalis [14]) was 0.0625 µg/mL (≈ 0.0492 µM), the MIC50 (Candida tropicalis [14]) was 0.0625 µg/mL (≈ 0.0492 µM) and the MIC90 (Candida tropicalis [14]) was 0.125 µg/mL (≈ 0.0984 µM). The MIC (Cryptococcus neoformans [15]) was greater than 64 µg/mL, the MIC50 (Cryptococcus neoformans [15]) was greater than 64 µg/mL and the MIC90 (Cryptococcus neoformans [15]) was greater than 64 µg/mL. The MIC (Aspergillus fumigatus [16]) was 0.0313 µg/mL (≈ 0.0246 µM), the MIC50 (Aspergillus fumigatus [16]) was 0.0313 µg/mL (≈ 0.0246 µM) and the MIC90 (Aspergillus fumigatus [16]) was 0.0313 µg/mL (≈ 0.0246 µM).
